Columns and labels:
Assay type in all cases: functional
Conditions in all cases: UCA 992, 144 h
[1] = system: Botrytis cinerea; experiment: Antifungal activity against Botryotinia fuckeliana UCA 992 assessed as inhibition of radial growth at 200 ug/mL after 6 days relative to control
Outline: (§1)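 Radial growth assay on glucose-malt-peptone-agar (61 g/L, pH 6.5-7.0). Compounds dissolved in EtOH, giving 50-200 mg L-1 final in the medium, with equal EtOH in control and treated plates. A 5 mm mycelial disk from an actively growing culture was placed at the plate centre and radial growth followed for 6 days. % inhibition = 100 - [(treated growth/control growth) × 100]. At least three independent experiments, each in triplicate, ± SD.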

[2] = system: Botrytis cinerea; experiment: Antifungal activity against Botryotinia fuckeliana UCA 992 assessed as inhibition of radial growth at 50 ug/mL after 6 days relative to control; outline: as §1
[3] = system: Botrytis cinerea; experiment: Antifungal activity against Botryotinia fuckeliana UCA 992 assessed as inhibition of radial growth at 100 ug/mL after 6 days relative to control; outline: as §1

SMILES	inhibition at 200 µg/mL [1]	inhibition at 50 µg/mL [2]	inhibition at 100 µg/mL [3]
CC1(C)C[C@H](O)[C@]23CC[C@H](O)[C@@](C)(CC[C@@H]12)C3	30%	21%	24%
CO[C@H]1CC(C)(C)[C@@H]2CC[C@@]3(C)C[C@]12CCC3=O	76%	17%	42%
CC1(C)CC(=O)[C@]23CCC(=O)[C@@](C)(CC[C@@H]12)C3	36%	21%	25%
CO[C@H]1CC(C)(C)[C@@H]2CC[C@@]3(CO)C[C@]12CC[C@H]3O	24%	2%	9%
CO[C@H]1CC(C)(C)[C@@H]2CC[C@@]3(C)C[C@]12CC[C@@H]3O	65%	29%	43%
C=CCO[C@H]1CC(C)(C)[C@@H]2CC[C@@]3(C)C[C@]12CC[C@H]3O	82%	63%	72%
CC1(C)C[C@H](OCCN)[C@]23CC[C@@H](O)[C@@](C)(CC[C@@H]12)C3	97%	50%	82%
CC1(C)C[C@H](OCCCl)[C@]23CC[C@@H](O)[C@@](C)(CC[C@@H]12)C3	66%	56%	64%
CC1(C)C[C@H](OCCBr)[C@]23CC[C@@H](O)[C@@](C)(CC[C@@H]12)C3	77%	68%	73%
CC1(C)C[C@H](OCCI)[C@]23CC[C@@H](O)[C@@](C)(CC[C@@H]12)C3	70%	65%	67%
CC1(C)C[C@H](OCCS)[C@]23CC[C@@H](O)[C@@](C)(CC[C@@H]12)C3	28%	27%	27%
CC1(C)C[C@H](OCC[N+](=O)[O-])[C@]23CC[C@@H](O)[C@@](C)(CC[C@@H]12)C3	90%	80%	86%
CC1(C)C[C@H](OCCO)[C@]23CC[C@@H](O)[C@@](C)(CC[C@@H]12)C3	60%	48%	54%
CC1(C)C[C@H](OCCn2ccnc2)[C@]23CC[C@@H](O)[C@@](C)(CC[C@@H]12)C3	98%	67%	84%
CC1(C)C[C@H](OCCOc2ccc([N+](=O)[O-])cc2)[C@]23CC[C@@H](O)[C@@](C)(CC[C@@H]12)C3	81%	76%	79%
CC1(C)C[C@H](OCCSC(=N)N)[C@]23CC[C@@H](O)[C@@](C)(CC[C@@H]12)C3	97%	70%	83%
CC1(C)C[C@H](OCCSc2ccccc2)[C@]23CC[C@@H](O)[C@@](C)(CC[C@@H]12)C3	24%	6%	12%
CC1(C)C[C@H](OCCn2cncn2)[C@]23CC[C@@H](O)[C@@](C)(CC[C@@H]12)C3	86%	34%	57%
CC(C)(C)O[C@H]1CC(C)(C)[C@@H]2CC[C@@]3(C)C[C@]12CC[C@H]3O	78%	59%	66%
CC1(C)C[C@H](SCCS)[C@]23CC[C@@H](O)[C@@](C)(CC[C@@H]12)C3	38%	32%	34%
CC1(C)C[C@H](OCCN2C(=O)c3ccccc3C2=O)[C@]23CC[C@@H](O)[C@@](C)(CC[C@@H]12)C3	60%	50%	55%
CO[C@H]1CC(C)(C)[C@@H]2CC[C@@]3(C)C[C@]12CC[C@H]3O [2BETA-METHOXYCLOVAN-9ALPHA-OL]	83%	49%	60%
CC1(C)C[C@H](O)[C@]23CC[C@@H](O)[C@@](C)(CC[C@@H]12)C3 [CLOVANEDIOL]	63%	36%	50%

Source: ChEMBL document CHEMBL3046965, “Synthesis and quantitative structure-antifungal activity relationships of clovane derivatives against Botrytis cinerea” (2009)
